Laboratory results as given in ChEMBL document CHEMBL4513216, “Probing the Open Global Health Chemical Diversity Library for Multistage-Active Starting Points for Next-Generation Antimalarials” (ACS Infect Dis, 2020).

Assay: Toxicity liver stage against HepG2, at 10uM
Assay type: cell-based
Set-up: test concentration 10 uM, cell line HepG2-A16-CD81EGFP
Conditions: human, HepG2-A16-CD81EGFP cells; read-out: INHIBITION
Method in brief: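 Uninfected HepG2-A16-CD81EGFP cells, 3 × 10^3 per well, 1536-well, plated on prespotted compound at 10 μM final, parasite-free screening media added to match infected plates; puromycin 10 μM positive, DMSO 0.5% negative; run in parallel with 48 h PbLuc assay at 37 °C, 5% CO2; viability by CellTiter-Glo luminescence, normalized to controls.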

| Compound | cytotoxicity at 10 µM |
| --- | --- |
| CC1=N[C@@]2(CC[C@@H]3CN(Cc4ccccc4F)C[C@@H]32)C(=O)N1C | 3.76% |
| CN(Cc1ccccc1CN1CCCC1)c1ncnc2[nH]ccc12 | 8.53% |
| O=C1NCCC12CN(CC1CC1)CC21CCNCC1 (stereo unspecified) | -5.31% |
| O=C1CC(c2ccncc2)C2(CCN(Cc3ccc(F)cc3)CC2)N1 (stereo unspecified) | 1.35% |
| c1nc(N2CCCCC2Cn2cncn2)c2ccsc2n1 (stereo unspecified) | -2.49% |
| CCCC(NC(=O)c1cc(C)ccc1O)c1nnn[nH]1 (stereo unspecified) | -3.26% |
| CN(Cc1noc(C2CC2)n1)C1CCN(Cc2ccccc2C#N)C1 (stereo unspecified) | -7.8% |
| Cc1cccc(CN2CCc3nnc(CN(C)C)n3CC2)n1 | -1.54% |
| COc1ccc(CNC2CCC3(CCC(=O)N3)CC2)cc1 (stereo unspecified) | 3.59% |
| Cc1nccn1-c1ccccc1CNC(=O)c1cn(CCN)nn1 | 1.58% |
| CC(C)NC(=O)c1nnn(-c2ccccc2)c1C1CC1 | 2.2% |
| Cc1nc(CN(C)C2CCN(Cc3nc4ccccc4n3C)C2)no1 (stereo unspecified) | -9.26% |
| Cn1nc(C2CCN(C(=O)c3cccs3)CC2)c2cccnc21 | -8.72% |
| CN(Cc1ccccc1F)C(=O)COC(=O)c1cc(Cl)c[nH]1 | 12.4% |
| CN(Cc1ncnn1C)C1CCN(c2sccc2C#N)C1=O (stereo unspecified) | 10.2% |
| COCCOc1ccc(CNc2cnc3ccccc3n2)cn1 | 8.15% |
| NC(=O)Cn1cc(NC(=O)N2CCSCC2)cn1 | -9.95% |
| COC1COC2(CCN(C(=O)c3cnc(C)cn3)CC2)C1 (stereo unspecified) | 4.29% |
| CC(C(=O)NCCc1cccs1)N1CCC(n2ccnc2)CC1 (stereo unspecified) | -16% |

| Compound | cytotoxicity at 10 µM |
| --- | --- |
| COC(=O)[C@H]1C[C@@H](O)CCN1S(=O)(=O)c1c(C)cc(OC)c(C)c1C | -16.2% |
| CN(C(=O)c1cn(C)cn1)[C@@H]1CCC[C@@H](Oc2ccccc2)[C@@H]1O | 23% |
| O=C(O)Cn1nc(C2CC2)c2c(-c3ccc(F)cc3)ccnc21 | -3.32% |
| CC(C)Cc1noc(C2CCCCN2C(=O)CCc2cnn(C)c2)n1 (stereo unspecified) | 3.6% |
| COc1ccc(CN(C)Cc2c(C)noc2C)c(Br)c1OC | -0.2% |
| CNC(=O)CCc1cc(C2CCCCN2C)nc(C)n1 (stereo unspecified) | -0.956% |
| CN(CCn1cnnc1)C(=O)c1ccnc(OC2CCC2)c1 | 5.1% |
| CCn1nc(C)c2nc(C(C)C)nc(N3CCN(C)CC3)c21 | -2.45% |
| Cc1ncc(C(=O)NC2CCN(CCOc3ccc(Br)cc3)CC2)s1 | 7.28% |
| Cn1cnnc1-c1ccnc(NCc2ccc(Br)cc2)c1 | 2.87% |
| O=C(c1ccccc1)N1CCCC2(CCN2Cc2cccc(F)c2)C1 (stereo unspecified) | -121% |
| COC(=O)C1CCCN1C(=O)c1cc(CC(C)C)no1 (stereo unspecified) | 14% |
| Cc1ccc(OCCSC2=NCCN2)cc1 | -2.01% |
| O[C@H]1Cc2ccccc2[C@H]1n1ccnc1-c1cc2n(n1)CCNC2 | 1.58% |
| O=C1OCCN1CCSc1nnnn1CC(F)(F)F | -41.5% |
| Nc1cc(C(=O)N2CCC(Oc3cccc(C(F)(F)F)c3)CC2)ccn1 | -7.03% |
| CC(=O)Nc1ncc(S(=O)(=O)Nc2ccccc2)s1 | 6.72% |
| Cc1noc(Cl)c1CC(=O)NCC(C)(O)c1ccc(F)cc1F (stereo unspecified) | -0.837% |
| CCCc1noc(C2CC(=O)N(Cc3ccccc3)C2)n1 (stereo unspecified) | -2.62% |

| Compound | cytotoxicity at 10 µM |
| --- | --- |
| Cc1cc(=O)[nH]c(NCCNC(=O)CN2CCCCCC2)n1 | 3.28% |
| Cc1ccc2oc(C(=O)N3CCCC(n4nc(C)cc4C)C3)cc2n1 (stereo unspecified) | 1.25% |
| Cc1ccc2c(c1)CN(C(=O)c1ccccc1F)C(CN(C)C)CO2 (stereo unspecified) | 4.66% |
| COCCCNC(=O)c1cn(C(C)C)cc2c(=O)[nH]nc1-2 | -4.45% |
| Cc1[nH]c2c(C)cccc2c1CC(=O)N(C)CCN(C)C | 1.14% |
| CCC1CN(C(=O)c2csc(-c3cnn(C)c3)n2)CCO1 (stereo unspecified) | -23.2% |
| CCc1ccc(C(=O)N2CCCC(n3nc(C)nc3C)C2)o1 (stereo unspecified) | -7.8% |
| CC1c2ncc(CN3CCN(C)CC3)n2CCN1Cc1cnn(C)c1 (stereo unspecified) | 7.77% |
| Cc1ccc(CC(=O)N2CCCC(c3cc(C)[nH]n3)C2)cn1 (stereo unspecified) | -7.2% |
| Cc1ccc2nc(CN3CCCC3c3cccnc3)cc(O)c2c1 (stereo unspecified) | 3.16% |
| Cc1ccc(CNCC2CCCN2c2cccnn2)s1 (stereo unspecified) | -4.38% |
| CC(C)(C)n1ncc(NCCc2ccccc2C(F)(F)F)c(Cl)c1=O | 57% |
| COc1ccc(C)cc1NC(=O)c1coc(C)n1 | -7.66% |
| CC(=O)N1CC(C(=O)N2CCCC(Cn3ccnc3C)C2)C1 (stereo unspecified) | 1.27% |
| Cc1noc(COCC(=O)Nc2ccc(Br)c(C)n2)n1 | 6.19% |
| CC(C)c1cc(NCC2(Cn3cccn3)CC2)n2nccc2n1 | -10.9% |
| COCCNC(=O)c1ccc(C)c(-n2cccc2)c1 | -3.06% |
| COc1ccnc(N2CCC(OCCN3CCCCC3)C2)n1 (stereo unspecified) | -44.9% |
